Assay results collected from several papers.
Each line is one published result; the experiments were not run side by side. pEC50: −log10 of the molar value.
Action: agonist
AHR: Aryl hydrocarbon receptor (AHR, Homo sapiens, UniProt P35869)
CNR2: Cannabinoid receptor 2 (CNR2, Homo sapiens, UniProt P34972)
MC5R: Melanocortin receptor 5 (MC5R, Homo sapiens, UniProt P33032)
ADRB2: Beta-2 adrenergic receptor (ADRB2, Homo sapiens, UniProt P07550)

Structure (SMILES) | target | effect on | method | pEC50
CC(C)OC(=O)c1cccc(C(=O)c2c[nH]c3ccccc23)n1 | AHR | reporter gene | luciferase | < 5.00
O=c1ccn([C@@H]2O[C@H](COP(=O)(O)OP(=O)(O)O)[C@@H](O)[C@H]2O)c(=O)[nH]1 | P2Y purinoceptor 6 (P2RY6, Homo sapiens, UniProt Q15077) | inositol phosphate | – | 6.53
CCOC(=O)[C@](CC)(CCCS(=O)(=O)CCOCCOCCNC(=O)OC(C)(C)C)NC(=O)c1ccc(C2CC2)c(Cc2ccc(F)cc2)n1 | CNR2 | cAMP | – | 7.77
COC(=O)c1ccccc1C(=O)c1c[nH]c2ccccc12 | AHR | reporter gene | luciferase | < 5.00
c1ccc(Nc2nc3ccccc3nc2Nc2ccccc2)cc1 | CNR2 | cAMP | TR-FRET | 7.60
CSCC[C@H](NC(=O)[C@@H](NC(=O)[C@@H](N)Cc1ccc(O)cc1)C(C)C)C(=O)NCC(=O)N[C@@H](Cc1c[nH]cn1)C(=O)N[C@@H](Cc1ccccc1)C(=O)N[C@@H](CCCNC(=N)N)C(=O)N[C@@H](Cc1c[nH]c2ccccc12)C(=O)N[C@@H](CC(=O)O)C(=O)N[C@@H](CCCNC(=N)N)C(=O)O | MC5R | reporter gene | – | 5.13
COC(=O)c1cccc(C(=O)c2c[nH]c3ccc(Cl)cc23)n1 | AHR | reporter gene | luciferase | 7.49
CC1CCN(C(NC(=O)c2ccc(C(C)(C)C)cc2)C(Cl)(Cl)Cl)CC1 (stereo not drawn) | CNR2 | cAMP | TR-FRET | 7.30
Cc1ccc(-n2c(C)ccc2C)c2c1CC(C)(C)O2 | ADRB2 | calcium signal | fluorescence | 4.19
N=C(N)NCCC[C@H](NC(=O)[C@H](Cc1ccccc1)NC(=O)[C@@H](N)Cc1cnc[nH]1)C(=O)N[C@@H](Cc1c[nH]c2ccccc12)C(=O)O | MC5R | reporter gene | – | < 4.00
COc1ccc(CNC(=S)NC(C)(C)C)cc1 | ADRB2 | calcium signal | fluorescence | 5.72
CSCC[C@H](NC(=O)[C@@H](NC(=O)[C@@H](N)Cc1ccc(O)cc1)C(C)C)C(=O)NCC(=O)N[C@@H](Cc1c[nH]cn1)C(=O)N[C@@H](Cc1ccccc1)C(=O)N[C@@H](CCCNC(=N)N)C(=O)N[C@@H](Cc1c[nH]c2ccccc12)C(=O)O | MC5R | reporter gene | – | 4.62
